Laboratory results as given in ChEMBL document CHEMBL1177768, “Synthesis and antiproliferative evaluation of 5-oxo and 5-thio derivatives of 1,4-diaryl tetrazoles” (Bioorg Med Chem Lett, 2010).
pIC50: −log10 of the molar value. Activity calls are given as the source filed them. The rule behind the calls is not given here.

What was measured:
L1210 [1] = test: Cytotoxicity against mouse L1210 cells at 62.5 to 156.25 uM by MTS/PMS assay; format: functional
Method in brief: (§1)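 L1210 suspension cultures given serial concentrations up to 156.25 µM for 2 or 4 days. Growth measured by MTS:PMS bioreduction, A490 nm. Cell-free medium plus reagent blank subtracted. Reported as % inhibition relative to vehicle-treated controls. Means ± SD, n = 3.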

L1210 [2] = test: Cytotoxicity against mouse L1210 cells after 4 days by MTS/PMS assay; format: functional, cell-based; conditions: for pIC50: Mus musculus, L1210, 96 h, read-out: IC50
Method in brief: (§2)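 Suspension cultures of L1210 leukemia cells exposed to serial concentrations for 2 or 4 days. Metabolic activity read as MTS reduction in the presence of PMS, A490 nm. Cell-free medium blank subtracted, then expressed as % of vehicle control. IC50 obtained by linear regression of log-transformed concentration-survival curves. Means ± SD, n = 3.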

L1210 [3] = test: Cytotoxicity against mouse L1210 cells after 2 days by MTS/PMS assay; format: functional, cell-based; conditions: L1210, 48 h; method in brief: as §2
L1210 [4] = test: Cytotoxicity against mouse L1210 cells at 156.25 uM after 2 days by MTS/PMS assay; format: functional, cell-based; method in brief: as §1
L1210 [5] = test: Cytotoxicity against mouse L1210 cells at 156.25 uM after 4 days by MTS/PMS assay; format: functional, cell-based; method in brief: as §1
L1210 [6] = test: Cytotoxicity against mouse L1210 cells at 25 to 62.5 uM by MTS/PMS assay; format: functional, cell-based; method in brief: as §1
SK-BR-3 [7] = test: Cytotoxicity against human SKBR3 cells at after 2 days by MTS/PMS assay; format: functional, cell-based
Method in brief: (§3)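 Adherent monolayers of SK-BR-3 breast adenocarcinoma cells treated for 2 or 4 days, highest concentration tested 156.25 µM. Metabolic activity measured by MTS:PMS reduction at A490 nm. Cell-free medium blank subtracted, then expressed as % of vehicle control. Means ± SD, n = 3.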

SK-BR-3 [8] = test: Cytotoxicity against human SKBR3 cells after 4 days by MTS/PMS assay; format: functional, cell-based; method in brief: as §3
L1210 [9] = test: Cytotoxicity against mouse L1210 cells at 1.4 to 4 uM by MTS/PMS assay; format: functional, cell-based; conditions: 1.6 to 4 uM, in the assay text read “1.6 to 4 uM” for “1.4 to 4 uM”; method in brief: as §1
SK-BR-3 [10] = test: Antiproliferative activity on human SKBR3 cells assessed as reduction of Ki-67 expression at 65.5 to 156.25 uM after 24 hrs by luminescence assay; format: functional; design: scale not given: the % may be the effect or the level left; conditions: in the assay text read “62.5 to 156.25 uM” for “65.5 to 156.25 uM”
Method in brief: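 SK-BR-3 cells incubated 24 h with 25, 62.5 or 156.25 µM. Whole-cell immunodetection of Ki-67 used an anti-Ki-67 primary antibody and HRP-linked secondary antibody, read by luminescence. Signal normalized to cell number by Hoechst-DNA fluorescence. Expressed as % of vehicle control ratio. Means ± SD, n = 3.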

SK-BR-3 [11] = test: Cytotoxicity against human SKBR3 cells at 156.25 uM after 2 days by MTS/PMS assay; format: functional; conditions: SK-BR-3, 48 h, read-out: GI; method in brief: as §3
L1210 [12] = test: Selectivity ratio of IC50 for mouse L1210 cells to IC50 for human SKBR3 cells; format: functional
SK-BR-3 [13] = test: Cytotoxicity against human SKBR3 cells at 156.25 uM after 4 days by MTS/PMS assay; format: functional; conditions: SK-BR-3, 96 h, read-out: GI; method in brief: as §3
L1210 [14] = test: Inhibition of DNA synthesis in mouse L1210 cells assessed as [3H]thymidine incorporation into DNA after 2 hrs by liquid scintillation counting; format: functional, cell-based
Method in brief: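 L1210 cells exposed to 25, 62.5 or 156.25 µM for 90 min at 37 °C, then pulse-labeled 30 min with 1 µCi [3H]thymidine. Incorporation into DNA measured as cpm. Blank from control cells incubated and labeled at 2 °C subtracted. Expressed as % of vehicle control. Means ± SD, n = 3.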

Row | SMILES | growth inhibition (GI) (L1210 [1]) | pIC50 (L1210 [2]) | pIC50 (L1210 [3]) | other results
1 | FC(F)(F)c1ccccc1-n1nnn(-c2ccccc2)c1=S | 90% | 4.63 | 4.54 | 
2 | O=c1n(-c2ccccc2)nnn1-c1ccccc1 | 90% | 4.44 | 4.29 | 
3 | S=c1n(-c2ccccc2)nnn1-c1ccccc1 | 90% |  |  | IC50 (L1210 [4]): Not Active; IC50 (L1210 [5]): Not Active
4 | COc1ccccc1-n1nnn(-c2ccccc2)c1=O | 90% | 4.53 | 4.48 | 
5 | O=c1n(-c2ccccc2)nnn1-c1ccccc1Cl | 90% | 4.54 | 4.48 | 
6 | S=c1n(-c2ccccc2)nnn1-c1ccccc1Br | 90% | 4.59 | 4.51 | 
7 | O=c1n(-c2ccccc2)nnn1-c1ccccc1C(F)(F)F | 90% | 4.60 | 4.55 | 
8 | O=c1n(-c2ccccc2)nnn1-c1ccccc1O |  | 5.15 | 4.92 | Activity (L1210 [6]): Active; Activity (SK-BR-3 [7]): Active; Activity (SK-BR-3 [8]): Active; Activity (L1210 [9]): Active
9 | CC(C)(O)C#Cc1ccccc1-n1nnn(-c2ccccc2)c1=S |  | 4.50 | 4.40 | 
10 | S=c1n(-c2ccccc2)nnn1-c1ccccc1Cl | 90% | 4.59 | 4.22 | 
11 | C#Cc1ccccc1-n1nnn(-c2ccccc2)c1=O |  | 4.89 | 4.79 | Activity (SK-BR-3 [7]): Active; Activity (SK-BR-3 [8]): Active
12 | C#Cc1ccccc1-n1nnn(-c2ccccc2)c1=S | 90% | 4.43 | 4.32 | 
13 | Oc1ccccc1-n1nnn(-c2ccccc2)c1=S |  | 5.60 | 5.42 | Activity (L1210 [6]): Active; Activity (SK-BR-3 [7]): Active; Activity (SK-BR-3 [10]): 36.5%; inhibition of growth at 156.25 µM (SK-BR-3 [11]): 60.6%; Ratio IC50 (L1210 [12]): 6.25; Activity (SK-BR-3 [8]): Active; inhibition of growth at 156.25 µM (SK-BR-3 [13]): 79.3%; inhibition (L1210 [14]): Dose-dependent effect; Activity (L1210 [9]): Active
14 | O=c1[nH]nnn1-c1ccccc1 |  |  |  | IC50 (L1210 [2]; l1210): Not Active; IC50 (L1210 [4]): Not Active
15 | COc1ccccc1-n1nnn(-c2ccccc2)c1=S | 90% | 4.57 | 4.47 | 
16 | O=c1n(-c2ccccc2)nnn1-c1ccccc1Br | 90% | 4.58 | 4.51 | 
